Measured values published in ChEMBL document CHEMBL4376844, “A Novel Decalin-Based Bicyclic Scaffold for FKBP51-Selective Ligands” (J Med Chem, 2020).
The source made the active and inactive calls. The calls are words filed in the database; no cut-off is given here.

Assays:
KB [1] = experiment: Induction of apoptosis in human KB/HeLa cells overexpressing FKBP51 assessed as early apoptotic cells at 25 uM incubated for 40 hrs by AnnexinV-FITC and propidium iodide staining based flow cytometry analysis (reference value: 3.5%); format: functional
KB [2] = experiment: Cytotoxicity against human KB/HeLa cells overexpressing FKBP51 assessed as induction of cell death by measuring hypodiploid cells at 20 uM incubated for 72 hrs by propidium iodide based flow cytometry analysis (reference value: 4.7%); format: functional
[3] = target: T1, Peptidyl-prolyl cis-trans isomerase FKBP5 (Homo sapiens, UniProt Q13451); experiment: Inhibition of human full length N-terminal His-tagged/C-terminal FLAG tagged FKBP51 expressed in Escherichia coli BL21 (DE3) cells incubated for 30 mins by competitive fluorescence polarization assay
T1 sequence (Q13451 whole entry): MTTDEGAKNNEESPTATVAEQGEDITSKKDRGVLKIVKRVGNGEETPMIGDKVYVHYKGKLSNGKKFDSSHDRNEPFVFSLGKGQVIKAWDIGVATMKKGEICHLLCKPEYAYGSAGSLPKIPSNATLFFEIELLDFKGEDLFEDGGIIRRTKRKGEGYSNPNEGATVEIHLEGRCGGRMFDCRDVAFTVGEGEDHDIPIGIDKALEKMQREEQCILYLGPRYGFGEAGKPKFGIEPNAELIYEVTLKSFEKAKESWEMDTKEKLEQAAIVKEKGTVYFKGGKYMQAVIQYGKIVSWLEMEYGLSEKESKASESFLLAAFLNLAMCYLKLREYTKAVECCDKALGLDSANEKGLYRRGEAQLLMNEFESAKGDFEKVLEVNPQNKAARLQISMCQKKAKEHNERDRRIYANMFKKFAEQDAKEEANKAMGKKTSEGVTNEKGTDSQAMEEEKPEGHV

KB [4] = experiment: Cytotoxicity against human KB/HeLa cells overexpressing FKBP51 assessed as induction of cell death incubated for 72 hrs by propidium iodide based flow cytometry analysis; format: functional
Summary of the method: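 KB cells exposed to a range of compound doses for 72 h. 1×10^5 cells washed in PBS, then permeabilized in 0.1% sodium citrate, 0.1% Triton X-100 and 50 µg/mL propidium iodide for 30 min at 4°C in the dark. Nuclear DNA content read by flow cytometry on a log scale with debris gated out by forward scatter; % hypodiploid nuclei taken as dead cells. Four experiments, each in triplicate.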

KB [5] = experiment: Induction of apoptosis in human KB/HeLa cells overexpressing FKBP51 assessed as early apoptotic cells at 12 uM incubated for 40 hrs by AnnexinV-FITC and propidium iodide staining based flow cytometry analysis (reference value: 3.5%); format: functional
KB [6] = experiment: Cytotoxicity against human KB/HeLa cells overexpressing FKBP51 assessed as induction of cell death by measuring hypodiploid cells at 60 uM incubated for 72 hrs by propidium iodide based flow cytometry analysis (reference value: 4.7%); format: functional
KB [7] = experiment: Cytotoxicity against human KB/HeLa cells overexpressing FKBP51 assessed as induction of cell death by measuring hypodiploid cells at 1 uM incubated for 72 hrs by propidium iodide based flow cytometry analysis (reference value: 4.7%); format: functional
KB [8] = experiment: Induction of apoptosis in human KB/HeLa cells overexpressing FKBP51 assessed as viable cells at 12 uM incubated for 40 hrs by AnnexinV-FITC and propidium iodide staining based flow cytometry analysis (reference value: 87.7%); format: functional; details: read-out: Activity
KB [9] = experiment: Induction of apoptosis in human KB/HeLa cells overexpressing FKBP51 assessed as late apoptotic cells at 50 uM incubated for 40 hrs by AnnexinV-FITC and propidium iodide staining based flow cytometry analysis (reference value: 3.4%); format: functional
KB [10] = experiment: Cytotoxicity against human KB/HeLa cells overexpressing FKBP51 assessed as induction of cell death by measuring hypodiploid cells at 6 uM incubated for 72 hrs by propidium iodide based flow cytometry analysis (reference value: 4.7%); format: functional
KB [11] = experiment: Induction of apoptosis in human KB/HeLa cells overexpressing FKBP51 assessed as necrotic cells at 12 uM incubated for 40 hrs by AnnexinV-FITC and propidium iodide staining based flow cytometry analysis (reference value: 5.4%); format: functional
KB [12] = experiment: Induction of apoptosis in human KB/HeLa cells overexpressing FKBP51 assessed as late apoptotic cells at 25 uM incubated for 40 hrs by AnnexinV-FITC and propidium iodide staining based flow cytometry analysis (reference value: 3.4%); format: functional
[13] = target: T2, Peptidyl-prolyl cis-trans isomerase FKBP4 (Homo sapiens, UniProt Q02790); experiment: Inhibition of human full length N-terminal His-tagged/C-terminal FLAG tagged FKBP52 expressed in Escherichia coli BL21 (DE3) cells incubated for 30 mins by competitive fluorescence polarization assay; details: 0.5 h
T2 sequence (Q02790 whole entry): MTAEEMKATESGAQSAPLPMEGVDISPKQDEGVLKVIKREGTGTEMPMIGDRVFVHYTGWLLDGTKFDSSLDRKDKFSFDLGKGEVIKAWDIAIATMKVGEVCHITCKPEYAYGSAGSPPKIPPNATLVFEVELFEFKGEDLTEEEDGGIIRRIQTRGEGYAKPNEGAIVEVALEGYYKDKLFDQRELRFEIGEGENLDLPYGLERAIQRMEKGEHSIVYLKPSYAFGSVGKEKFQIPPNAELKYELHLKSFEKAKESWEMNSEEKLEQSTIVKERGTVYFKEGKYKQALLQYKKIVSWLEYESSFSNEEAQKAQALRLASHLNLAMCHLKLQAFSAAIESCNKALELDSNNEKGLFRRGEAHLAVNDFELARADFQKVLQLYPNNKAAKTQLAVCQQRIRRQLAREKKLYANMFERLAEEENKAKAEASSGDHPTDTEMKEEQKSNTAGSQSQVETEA

KB [14] = experiment: Induction of apoptosis in human KB/HeLa cells overexpressing FKBP51 assessed as viable cells at 25 uM incubated for 40 hrs by AnnexinV-FITC and propidium iodide staining based flow cytometry analysis (reference value: 87.7%); format: functional; details: read-out: Activity
KB [15] = experiment: Induction of apoptosis in human KB/HeLa cells overexpressing FKBP51 assessed as necrotic cells at 25 uM incubated for 40 hrs by AnnexinV-FITC and propidium iodide staining based flow cytometry analysis (reference value: 5.4%); format: functional
KB [16] = experiment: Induction of apoptosis in human KB/HeLa cells overexpressing FKBP51 assessed as late apoptotic cells at 12 uM incubated for 40 hrs by AnnexinV-FITC and propidium iodide staining based flow cytometry analysis (reference value: 3.4%); format: functional
KB [17] = experiment: Induction of apoptosis in human KB/HeLa cells overexpressing FKBP51 assessed as necrotic cells at 50 uM incubated for 40 hrs by AnnexinV-FITC and propidium iodide staining based flow cytometry analysis (reference value: 5.4%); format: functional
KB [18] = experiment: Induction of apoptosis in human KB/HeLa cells overexpressing FKBP51 assessed as early apoptotic cells at 50 uM incubated for 40 hrs by AnnexinV-FITC and propidium iodide staining based flow cytometry analysis (reference value: 3.5%); format: functional
KB [19] = experiment: Induction of apoptosis in human KB/HeLa cells overexpressing FKBP51 assessed as viable cells at 50 uM incubated for 40 hrs by AnnexinV-FITC and propidium iodide staining based flow cytometry analysis (reference value: 87.7%); format: functional; details: read-out: Activity
HeLa = experiment: Induction of apoptosis in human HeLa cells expressing low leves of FKBP51 at 50 uM incubated for 40 hrs by AnnexinV-FITC and propidium iodide staining based flow cytometry analysis; format: functional, cell-based
KB [20] = experiment: Induction of apoptosis in human KB/HeLa cells overexpressing FKBP51 assessed as increase in early apoptotic cells incubated for 40 hrs by annexin V and propidium iodide based flow cytometry analysis; format: functional, cell-based
KB [21] = experiment: Induction of apoptosis in human KB/HeLa cells overexpressing FKBP51 assessed as necrotic cells at 1 uM incubated for 40 hrs by AnnexinV-FITC and propidium iodide staining based flow cytometry analysis (reference value: 5.4%); format: functional
KB [22] = experiment: Induction of apoptosis in human KB/HeLa cells overexpressing FKBP51 assessed as viable cells at 1 uM incubated for 40 hrs by AnnexinV-FITC and propidium iodide staining based flow cytometry analysis (reference value: 87.7%); format: functional; details: read-out: Activity
KB [23] = experiment: Induction of apoptosis in human KB/HeLa cells overexpressing FKBP51 assessed as late apoptotic cells at 1 uM incubated for 40 hrs by AnnexinV-FITC and propidium iodide staining based flow cytometry analysis (reference value: 3.4%); format: functional
KB [24] = experiment: Induction of apoptosis in human KB/HeLa cells overexpressing FKBP51 assessed as early apoptotic cells at 1 uM incubated for 40 hrs by AnnexinV-FITC and propidium iodide staining based flow cytometry analysis (reference value: 3.5%); format: functional

`COc1ccc(CCC(OC(=O)C2CCCCN2C(=O)[C@@H]2C[C@@H](O)[C@@H](O)[C@@H]3CCCC[C@H]32)c2cccc(OCCN3CCOCC3)c2)cc1OC` (single isomer, unassigned) gave an Activity (KB [1]) of 11.1%, an Activity (KB [2]) of 15.3% and a Ki [3] of 0.28 µM. The Activity (KB [4]) was “Dose-dependent effect”, the Activity (KB [5]) was 10.1% and the Activity (KB [6]) was 26.1%. It also gave an Activity (KB [7]) of 5.6%, a viability at 12 µM (KB [8]) of 73.7% and an Activity (KB [9]) of 11.4%. The Activity (KB [10]) was 11.6%, the Activity (KB [11]) was 9.6% and the Activity (KB [12]) was 9.6%. The “inhibition (INH)” value [13] was “Not Active”, the viability at 25 µM (KB [14]) was 72.5% and the Activity (KB [15]) was 6.8%. For the same compound, the Activity (KB [16]) was 6.6%, the Activity (KB [17]) was 8.1% and the Activity (KB [18]) was 21.7%. The viability at 50 µM (KB [19]) was 58.9%, the Activity (HeLa) was “Active” and the Activity (KB [20]) was “Dose-dependent effect”.

`COc1ccc(CC[C@@H](OC(=O)[C@@H]2CCCCN2C(=O)[C@H](c2cc(OC)c(OC)c(OC)c2)C2CCCCC2)c2cccc(OCC(=O)O)c2)cc1OC` gave an Activity (KB [21]) of 2.1%, a viability at 1 µM (KB [22]) of 65.1% and an Activity (KB [23]) of 12.6%. The Activity (KB [24]) was 20.2%.
